Values after ≈ are worked out from the molar mass of the structure shown. Active and inactive are the calls of the source. No cut-off for these calls is given here.
Key:
[1] = Displacement of [125I]sauvagine from CRF2 receptor in porcine choroid plexus homogenate by binding titration assay; assay type: tissue-based, Sus scrofa
Method in brief: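 Porcine choroid plexus homogenate; inhibition of [125I]-sauvagine binding measured in a titration format.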

Rattus norvegicus [2] = test: Ex vivo receptor occupancy of CRF1 receptor in Sprague-Dawley rat brain parietal assessed as inhibition of [125I]sauvagine binding at 10 mg/kg, po after 90 mins by autoradiography; assay type: functional; conditions: 1.5 h
Rattus norvegicus [3] = test: Anxiolytic activity in Sprague-Dawley rat assessed as decrease in exit latency at 10 mg/kg, po after 60 mins by defensive withdrawal test; assay type: functional, organism-based; set-up: dose 10 mg/kg
[4] = target: T1, Corticotropin-releasing factor receptor 1 (Rattus norvegicus, UniProt P35353); test: Displacement of [125I]Tyr-o-CRF from CRF1 receptor in rat frontal cortex homogenate by binding titration assay; assay type: tissue-based
T1 sequence (P35353 whole entry): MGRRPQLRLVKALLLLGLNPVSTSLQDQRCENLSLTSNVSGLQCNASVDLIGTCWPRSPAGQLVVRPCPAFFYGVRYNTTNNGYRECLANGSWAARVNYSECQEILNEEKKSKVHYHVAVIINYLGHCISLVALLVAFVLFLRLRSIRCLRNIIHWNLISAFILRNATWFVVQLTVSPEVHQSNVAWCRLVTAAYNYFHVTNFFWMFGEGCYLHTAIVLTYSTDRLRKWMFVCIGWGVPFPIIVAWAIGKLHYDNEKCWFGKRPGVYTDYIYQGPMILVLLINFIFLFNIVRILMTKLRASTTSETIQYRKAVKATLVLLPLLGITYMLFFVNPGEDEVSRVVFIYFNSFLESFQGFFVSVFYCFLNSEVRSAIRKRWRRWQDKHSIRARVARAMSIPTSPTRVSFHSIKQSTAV

[5] = Metabolic stability in human liver microsomes assessed as compound remaining at 3 uM after 10 mins by HPLC/UV/MS analysis; assay type: ADME, Microsome; conditions: read-out: Stability
[6] = Metabolic stability in rat liver microsomes assessed as compound remaining at 3 uM after 10 mins by HPLC/UV/MS analysis; assay type: ADME, Microsome; conditions: read-out: Stability
Method in brief: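 Pooled human or rat liver microsomes (1 mg/mL protein) with 3 μM compound and 1.3 mM NADPH in 100 mM sodium phosphate pH 7.4 at 37 °C; final 0.015% DMSO, 0.985% acetonitrile; stopped at 0 and 10 min, percent remaining by LC/MS/MS.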

[7] = Aqueous solubility at pH 1; assay type: physicochemical
[8] = Aqueous solubility at pH 6.5; assay type: physicochemical
[9] = Dissociation constant, pKa by spectrophotometric titration method; assay type: physicochemical
Method in brief: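 Spectrophotometric titration over pH 2–11 in varying acetonitrile/water mixtures, extrapolated to 0% cosolvent.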

[10] = Oral bioavailability in Sprague-Dawley rat at 10 mg/kg dosed as aqueous suspension of Labrafil M 1944CS/DMAC/polysorbate 80, 85:10:5 (v/v) after 0.25 to 24 hrs by LC/MS/MS analysis; assay type: ADME, organism-based; conditions: in vivo
[11] = Cmax in Sprague-Dawley rat at 10 mg/kg, po dosed as aqueous suspension of 1% polysorbate 80 in 0.5% methylcellulose after 2 to 4 hrs by LC/MS/MS analysis; assay type: ADME, organism-based; set-up: dose 10 mg/kg, route oral; conditions: in vivo
[12] = Clearance in Sprague-Dawley rat at 2 mg/kg, iv after 0.17 to 24 hrs by LC/MS/MS analysis; assay type: ADME, organism-based; set-up: dose 2 mg/kg, route intravenous; conditions: in vivo
[13] = AUC in Sprague-Dawley rat at 10 mg/kg, po dosed as aqueous suspension of 1% polysorbate 80 in 0.5% methylcellulose after 0.25 to 24 hrs by LC/MS/MS analysis; assay type: ADME, organism-based; set-up: time upper 24 hr, time lower 0.25 hr, dose 10 mg/kg, route oral; conditions: in vivo
[14] = Fraction unbound in human serum after 3 to 7 hrs by equilibrium dialysis; assay type: ADME, cell-free
Method in brief: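 Human serum spiked with compound, equilibrium-dialysed against isotonic phosphate buffer for 3 or 7 h (depending on system) at 37 °C; both sides measured by LC/MS/MS, unbound fraction as buffer/serum concentration ratio.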

[15] = Volume of distribution at steady state in Sprague-Dawley rat at 2 mg/kg, iv after 0.17 to 24 hrs by LC/MS/MS analysis; assay type: ADME, organism-based; set-up: dose 2 mg/kg, route intravenous; conditions: in vivo, read-out: Vdss
Method in brief: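 Sprague–Dawley rats (n = 3) dosed 2 mg/kg iv in PEG:ethanol 90:10 (v/v) at 1 mL/kg. Plasma stored at –20 °C and quantified by LC/MS/MS after acetonitrile precipitation with internal standard.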

[16] = Oral bioavailability in Sprague-Dawley rat at 10 mg/kg dosed as aqueous suspension of 1% polysorbate 80 in 0.5% methylcellulose after 0.25 to 24 hrs by LC/MS/MS analysis; assay type: ADME, organism-based; conditions: in vivo
[17] = Octanol-water partition coefficient, log D at pH 7.4; assay type: physicochemical
Method in brief: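 Partitioning between octanol and water at pH 7.4.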

[18] = Half life in Sprague-Dawley rat at 2 mg/kg, iv by LC/MS/MS analysis; assay type: ADME, organism-based; set-up: dose 2 mg/kg, route intravenous; conditions: in vivo
[19] = Cmax in Sprague-Dawley rat at 10 mg/kg, po dosed as aqueous suspension of Labrafil M 1944CS/DMAC/polysorbate 80, 85:10:5 (v/v) after 2 to 4 hrs by LC/MS/MS analysis; assay type: ADME, organism-based; set-up: dose 10 mg/kg, route oral; conditions: in vivo
[20] = AUC in Sprague-Dawley rat at 10 mg/kg, po dosed as aqueous suspension of Labrafil M 1944CS/DMAC/polysorbate 80, 85:10:5 (v/v) after 0.25 to 24 hrs by LC/MS/MS analysis; assay type: ADME, organism-based; set-up: time 0.25-24 hr, dose 10 mg/kg, route oral; conditions: plasma

CC[C@H](C)[C@H](NC(=O)[C@@H](NC(=O)[C@H](CC(=O)O)NC(=O)[C@H](CC(C)C)NC(=O)[C@H](CC(C)C)NC(=O)[C@H](CC(C)C)NC(=O)[C@H](CCCN=C(N)N)NC(=O)[C@H](CC(N)=O)NC(=O)[C@H](CC(N)=O)NC(=O)[C@H](C)NC(=O)[C@H](C)NC(=O)[C@H](CCC(N)=O)NC(=O)[C@H](CCC(N)=O)NC(=O)[C@H](CCCCN)NC(=O)[C@H](CCC(=O)O)NC(=O)[C@H](CCCCN)NC(=O)[C@H](CCC(=O)O)NC(=O)[C@H](CCC(N)=O)NC(=O)[C@H](CCCCN)NC(=O)[C@H](CCC(=O)O)NC(=O)[C@@H](NC(=O)[C@H](CCC(=O)O)NC(=O)[C@@H](NC(=O)[C@H](CCSC)NC(=O)[C@H](CCCCN)NC(=O)[C@H](CCCN=C(N)N)NC(=O)[C@H](CC(C)C)NC(=O)[C@H](CC(C)C)NC(=O)[C@H](CCC(=O)O)NC(=O)[C@H](CC(C)C)NC(=O)[C@H](CO)NC(=O)[C@H](CC(C)C)NC(=O)[C@H](CC(=O)O)NC(=O)[C@@H](NC(=O)[C@H](CO)NC(=O)[C@@H](NC(=O)[C@@H]1CCCN1C(=O)[C@@H]1CCCN1C(=O)CNC(=O)[C@@H]1CCC(=O)N1)[C@@H](C)CC)[C@@H](C)CC)[C@@H](C)CC)[C@@H](C)CC)[C@@H](C)O)C(=O)O [SAUVAGINE]
IC50 [1]: 0.58 nM

COCC(COC)Nc1nc(C)nc2c(-c3ccc(Cl)cc3Cl)c(C)nn12
inhibition in vivo at 10 mg/kg (Rattus norvegicus [2]): 89%
Activity (Rattus norvegicus [3]): Active

COC[C@@H](C)n1cc(Cl)nc(Nc2cc(C)c(OC)nc2C)c1=O
IC50 [4]: 14 nM
remaining at 10 min, 3 µM [5]: 39%
remaining at 10 min, 3 µM [6]: 8%

COC[C@@H](C1CC1)n1cc(Cl)nc(Nc2cc(C)c(OC)nc2C)c1=O
IC50 [4]: 1.1 nM
remaining at 10 min, 3 µM [5]: 40%
remaining at 10 min, 3 µM [6]: 13%

COC[C@@H](C1CC1)n1cc(C#N)nc(Nc2cc(C)c(OC(F)F)nc2C)c1=O
IC50 [4]: 1.4 nM
remaining at 10 min, 3 µM [5]: 78%
remaining at 10 min, 3 µM [6]: 64%

CC[C@H](C1CC1)n1cc(Cl)nc(Nc2cc(C)c(OC)nc2C)c1=O
IC50 [4]: 0.28 nM
remaining at 10 min, 3 µM [5]: 51%
remaining at 10 min, 3 µM [6]: 5%

CC[C@H](C1CC1)n1cc(C#N)nc(Nc2cc(C)c(OC)nc2C)c1=O
solubility [7]: 23 µg/mL (≈ 65.1 µM)
solubility [8]: 1 µg/mL (≈ 2.83 µM)
pKa [9]: < 2
bioavailability [10]: 33%
Cmax [11]: 50 nM
clearance [12]: 53 mL/min/kg
AUC [13]: 0.24 µM·h
IC50 [4]: 1.7 nM
remaining at 10 min, 3 µM [5]: 81%
fraction unbound [14]: 0.019
Vd [15]: 11 L/kg
remaining at 10 min, 3 µM [6]: 38%
bioavailability [16]: 3%
logD [17]: 4.1
half-life [18]: 9 h
Cmax [19]: 590 nM
AUC [20]: 3 µM·h

COc1nc(C)c(Nc2nc(C#N)cn([C@H](C)C3CC3)c2=O)cc1C
IC50 [4]: 10 nM
remaining at 10 min, 3 µM [5]: 99%
remaining at 10 min, 3 µM [6]: 72%

COC[C@@H](C1CC1)n1cc(Cl)nc(Nc2cc(C)c(OC(F)F)nc2C)c1=O
bioavailability [10]: 48%
clearance [12]: 31 mL/min/kg
IC50 [4]: 0.5 nM
remaining at 10 min, 3 µM [5]: 84%
fraction unbound [14]: 0.008
Vd [15]: 42 L/kg
remaining at 10 min, 3 µM [6]: 46%
half-life [18]: 16 h
Cmax [19]: 440 nM
AUC [20]: 4.7 µM·h

From ChEMBL document CHEMBL1154735, “A strategy to minimize reactive metabolite formation: discovery of (S)-4-(1-cyclopropyl-2-methoxyethyl)-6-[6-(difluoromethoxy)-2,5-dimethylpyridin-3-ylamino]-5-oxo-4,5-dihydropyrazine-2-carbonitrile as a potent, orally bioavailable corticotropin-releasing factor-1 receptor antagonist” (J Med Chem, 2009)
